hK5 inh = human KLK5 protease inhibitors, primary screen, biochemical, 1536-well; recombinant hK5, fluorogenic AMC substrate cleavage; inhibition, % at 5 µM; 210,000 tested, 0.59% active;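 active = inhibition of 40% or more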;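 also: 0% = enzyme controls without compound and 100% = no-enzyme blanks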
FXIa inh = human FXIa protease inhibitors, primary screen, biochemical, 1536-well; Coagulation factor XI (Homo sapiens), P03951; purified FXIa, Boc-Glu-Ala-Arg-AMC fluorogenic substrate; inhibition, % at 5 µM; 220,000 tested, 0.14% active;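 active = inhibition of at least 40%; inactive = inhibition below 40%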;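 also: fluorescence of freed AMC excited at 355 nm; 0% = enzyme without compound and 100% = no enzyme blank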
Target sequence (P03951 19-387 limits assumed): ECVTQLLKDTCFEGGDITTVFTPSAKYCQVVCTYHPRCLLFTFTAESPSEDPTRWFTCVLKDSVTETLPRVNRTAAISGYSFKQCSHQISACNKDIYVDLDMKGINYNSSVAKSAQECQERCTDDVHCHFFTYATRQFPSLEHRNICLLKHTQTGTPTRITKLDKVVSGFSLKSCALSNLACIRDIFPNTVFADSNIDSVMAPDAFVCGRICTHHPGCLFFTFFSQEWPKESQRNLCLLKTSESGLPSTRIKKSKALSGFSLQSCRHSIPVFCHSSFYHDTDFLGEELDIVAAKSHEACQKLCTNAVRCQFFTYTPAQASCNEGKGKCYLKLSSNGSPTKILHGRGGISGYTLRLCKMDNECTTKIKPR
Target sequence (P03951 388-625 limits assumed): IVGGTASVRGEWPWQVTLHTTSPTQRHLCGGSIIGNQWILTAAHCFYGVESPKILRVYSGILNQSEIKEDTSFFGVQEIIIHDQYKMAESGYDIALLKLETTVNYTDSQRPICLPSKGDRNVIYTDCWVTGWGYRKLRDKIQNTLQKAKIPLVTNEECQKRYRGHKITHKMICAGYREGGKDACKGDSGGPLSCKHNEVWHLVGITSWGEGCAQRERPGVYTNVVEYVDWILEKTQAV
FXIIa inh = human FXIIa protease inhibitors, primary screen, biochemical, 1536-well | purified FXIIa, Boc-QGR-AMC fluorogenic substrate, 2 h | inhibition, % at 5 µM | 220,000 tested, 0.3% active | AID 800, 2007; in the data active = inhibition above about 40%;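 also: 0% = enzyme with no compound and 100% = blank without enzyme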
thrombin 1536 = human alpha-thrombin inhibitors, primary screen, counter-screen for coagulation protease inhibitor project, biochemical, 1536-well, fluorogenic AMC substrate; Boc-VPR-AMC fluorogenic substrate cleavage; 220,000 tested, 0.26% active; inhibition, % at 5 µM;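 active = inhibition at or above 40%; inactive = inhibition below 40%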;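 also: 0% = enzyme with no compound and 100% = wells without enzyme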
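signal = AMC fluorescence, 355/460 nm | material = human alpha-thrombin enzyme | control set = enzyme without compound as high, wells lacking enzyme as low | times = reaction at room temperature | read-out basis = percent inhibition scaled between no-compound controls and no-enzyme blanks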
Starred values were filed as active, the others as inactive; x = no result shown. An excerpt weighted towards active compounds, which were near 1% of everything screened.

SMILES	hK5 inh	FXIa inh	FXIIa inh	thrombin 1536
O=C(NCc1ccc(C(F)(F)F)cc1)C12CN(Cc3ccccc3)CC1C(c1cccc([N+](=O)[O-])c1)=NO2 (stereo not given)	42*	8	9	17
CNS(=O)(=O)c1cccc(C(=O)OCc2cc(=O)n3cc(Br)ccc3n2)c1	-18	-3	4	-9
COc1cc2c(cc1OC)C(=O)CC(C)S2 (stereo not given)	-23	2	6	1
C=CCc1cc(Cl)ccc1OCCOCCN(C)C	-20	0	-4	0
Nn1c(Nc2ccccc2)nc2sc3c(c2c1=O)CCCC3	17	-1	5	2
Cc1cc(C(=O)OCC(=O)N2CC(=O)Nc3ccccc32)c(C)n1-c1ccccc1	60*	5	10	9
CC(C)(C)C(=O)Nc1ccc(C(=O)N/N=C/c2ccccc2OC(=O)c2ccccc2)cc1	11	60*	-1	-3
CC(C)(C)c1ccc(OCC(=O)N2CCCCCC2)c(Br)c1	-4	-2	3	-1
CC12CCC(C/C1=N\N=C1\NC(=O)/C(=C\c3ccc(Cl)cc3)S1)C2(C)C (stereo not given)	-1	1	6	-8
Cc1ccc(-n2cc(CNCC3CC(=O)N(C4CC4)C3)c(-c3cccc(C)c3)n2)cc1 (stereo not given)	x	-3	6	2
Cc1cc(C(=O)OCC(=O)N2CC(=O)Nc3ccccc32)c(C)n1-c1ccc(F)cc1	9	6	4	-10
COc1cccc(CNc2ccc(N3CCCCC3)cc2)c1OC	13	16	11	-1
Clc1ccccc1CN1CCN(CCCc2ccccc2)CC1	-2	3	98*	-7
O=C(Nc1scc(-c2ccccc2)c1C(=O)O)c1ccco1	59*	11	26	50*
C=C(C)Cn1cnc2c(oc3nc4c(cc32)CCCC4)c1=O	2	9	2	-4
CC(NC(=O)CSc1ncccc1C(=O)O)C1CC2CCC1C2 (stereo not given)	-1	-5	-3	-3
CCOc1ccc(NC(=O)CN2C(=O)/C(=C3\SC(=S)N(C4CCS(=O)(=O)C4)C3=O)c3ccccc32)cc1 (stereo not given)	36	53*	22	3
O=C(Nc1nc(-c2ccncc2)cs1)c1ccc(F)cc1	-2	-5	7	-9
COc1ccc(OC)c(NC(=O)C2CCCN(S(=O)(=O)c3cccc4cccnc34)C2)c1 (stereo not given)	57*	15	14	23
CCNc1ccc(C(=O)OCC(=O)NC(C)c2ccccc2)cc1[N+](=O)[O-] (stereo not given)	-17	8	14	-6
O=C(NNC1=NCCCCC1)Nc1cccc(Cl)c1	24	47*	42*	40*
CCOc1ccc(CN2CCN(Cc3cccn3-c3nccs3)CC2CCO)cc1 (stereo not given)	-1	-4	1	-4
CCOC(=O)c1sc2ccc(S(=O)(=O)N3CCOCC3)cc2c1N	56*	5	10	38
c1ccc(CSc2ccc(-c3cccnc3)nn2)cc1	-5	-3	7	-8
O=C(c1ccc(S(=O)(=O)NCC2CCCO2)cc1)N1CCc2ccccc21 (stereo not given)	0	24	29	3
SMILES	hK5 inh	FXIa inh	FXIIa inh	thrombin 1536
COc1ccc(CSc2n[nH]c(C)n2)cc1[N+](=O)[O-]	48*	-3	11	24
CSc1nc(SCC(=O)O)c2c3c(sc2n1)COC(C)(C)C3	23	30	52*	18
COc1ccc(OC)c(/C=N/Nc2cc(C)nc(N3CCOCC3)n2)c1	58*	34	40*	13
O=C1C=C(NCc2ccc(Cl)c(Cl)c2)CC1	-4	-4	6	-3
COc1ccc(OC)c(NC(=O)CC2C(=O)NCCN2C(=O)Nc2cccc(Cl)c2)c1 (stereo not given)	31	10	45*	23
CN(Cc1cc2ccccc2[nH]c1=O)S(=O)(=O)c1ccccc1	-11	2	3	5
O=C(Nc1ccc(N2CCOCC2)cc1N1CCOCC1)c1ccc([N+](=O)[O-])cc1	-22	13	13	2
O=C(/C=C/c1cccc(Oc2ccccc2)c1)N1CCOCC1	-2	-4	5	-3
O=C(COC(=O)CNC(=O)c1ccccc1)Nc1nc(-c2ccccc2)cs1	-5	3	-1	-6
CCc1nnc(NC(=O)c2ccc(NC(=O)C(C)C)cc2)s1	0	43*	4	2
CC1=CC(C)[C@H](/C=N/n2c(=O)[nH]c3c([nH]c4ccc(C)cc43)c2=O)C(C)C1 (stereo not given in full)	8	28	27	32
O=C(CSc1ncnc2c1oc1ccccc12)Nc1ccccc1C(F)(F)F	47*	17	18	24
CCC/S(C)=N/S(=O)(=O)c1ccc(C)cc1 (stereo not given)	48*	38	11	10
CCOCCCNCC(=O)NCC1CCCCC1	-3	-5	11	-4
O=C(NCc1ccccc1)Nc1cccn(Cc2ccccc2Cl)c1=O	-4	2	8	4
COc1ccc(C(=O)NC(=S)Nc2ccccc2N2CCCCC2)cc1[N+](=O)[O-]	-25	9	15	0
CC12CCC(C(=O)Nc3cc(Cl)ccc3Cl)(C(Br)C1=O)C2(C)C (stereo not given)	-15	8	7	-2
Cc1nn(C)cc1/C=N/NC(=O)CSc1ccccn1	-1	-5	3	-6
Cc1ccc(OCC(=O)N2CCCCC2)c(Br)c1	48*	-1	1	3
CC(C(=O)OCC(=O)Nc1ccc2c(c1)OCO2)N1C(=O)c2ccccc2C1=O (stereo not given)	-18	-2	11	-9
COc1cccc2sc(/N=C/N(C)C)nc12	35	24	46*	22
CN(C)C(CNC(=O)CSc1nnc(-c2ccco2)o1)c1ccccc1 (stereo not given)	74*	7	33	26
NC(=O)c1c(N)sc2c1CCC2	17	8	41*	20
CCOC(=O)c1sc(NC(=O)CSC(=S)N2CCN(C)CC2)nc1C	37	44*	33	14
N#CC1CC(c2ccccc2)=NN1c1ccccc1[N+](=O)[O-] (stereo not given)	-4	-4	4	-2
COc1ccc(Oc2c(C)nc(SCC(=O)c3ccc(Cl)cc3)[nH]c2=O)cc1	4	3	12	2
Cc1ccc(NC(=O)CSCC(N)=O)cc1C	42*	9	42*	11
COc1ccc(N2C(=O)C(Cl)=C(N3CCCC(C)C3)C2=O)cc1 (stereo not given)	2	44*	57*	4
